From ChEMBL document CHEMBL3272355, “Structure--activity relationships in cephalosporins prepared from penicillins. 1. 7beta-Acylamino derivatives of 3-benzyl- and 3-(3-pyridylmethyl)ceph-3-em-4-carboxylic acids” (1977)
≈ marks a conversion by molar mass, not a printed value.

What was measured:
[1] = system: Shigella sonnei; assay: Antibacterial activity against Shigella sonnei assessed as growth inhibition after 18 hrs by serial dilution method; assay type: functional
Outline: (§1)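 Agar dilution MIC: serial dilutions in nutrient agar, each spot-inoculated with 0.001 mL of undiluted overnight broth culture. MIC read after 18 h incubation at 37 °C.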

[2] = system: Klebsiella aerogenes; assay: Antibacterial activity against Klebsiella aerogenes assessed as growth inhibition after 18 hrs by serial dilution method; assay type: functional; outline: as §1
[3] = system: Escherichia coli; assay: Antibacterial activity against Escherichia coli assessed as growth inhibition after 18 hrs by serial dilution method; assay type: functional; outline: as §1
[4] = system: Staphylococcus aureus; assay: Antibacterial activity against Staphylococcus aureus Oxford assessed as growth inhibition after 18 hrs by serial dilution method; assay type: functional; outline: as §1
[5] = system: Staphylococcus aureus; assay: Antibacterial activity against beta-lactamase producing benzylpenicillin-resistant Staphylococcus aureus Russell assessed as growth inhibition after 18 hrs by serial dilution method; assay type: functional
[6] = system: Proteus mirabilis; assay: Antibacterial activity against Proteus mirabilis assessed as growth inhibition after 18 hrs by serial dilution method; assay type: functional; outline: as §1
[7] = system: Salmonella typhi; assay: Antibacterial activity against Salmonella typhi assessed as growth inhibition after 18 hrs by serial dilution method; assay type: functional, Salmonella enterica subsp. enterica serovar Typhi; conditions: Salmonella enterica

SMILES	MIC [1]	MIC [2]	MIC [3]	MIC [4]	MIC [5]	MIC [6]	MIC [7]
N[C@@H](C(=O)N[C@@H]1C(=O)N2C(C(=O)O)=C(Cc3ccccc3)CS[C@H]12)c1ccccc1	25 µg/mL (≈ 59 µM)	25 µg/mL (≈ 59 µM)	25 µg/mL (≈ 59 µM)	0.1 µg/mL (≈ 0.236 µM)	2.5 µg/mL (≈ 5.9 µM)	50 µg/mL (≈ 118 µM)	25 µg/mL (≈ 59 µM)
N[C@@H](C(=O)N[C@@H]1C(=O)N2C(C(=O)O)=C(Cc3cccnc3)CS[C@H]12)c1ccccc1	2.5 µg/mL (≈ 5.89 µM)	2.5 µg/mL (≈ 5.89 µM)	2.5 µg/mL (≈ 5.89 µM)	0.25 µg/mL (≈ 0.589 µM)	2.5 µg/mL (≈ 5.89 µM)	5 µg/mL (≈ 11.8 µM)	1.25 µg/mL (≈ 2.94 µM)
O=C(Cc1cccs1)N[C@@H]1C(=O)N2C(C(=O)O)=C(Cc3ccccc3)CS[C@H]12	200 µg/mL (≈ 482 µM)	> 200 µg/mL	200 µg/mL (≈ 482 µM)	0.05 µg/mL (≈ 0.121 µM)	10 µg/mL (≈ 24.1 µM)	> 200 µg/mL	200 µg/mL (≈ 482 µM)
CC(=O)N[C@@H]1C(=O)N2C(C(=O)O)=C(Cc3ccccc3)CS[C@H]12	> 500 µg/mL	> 500 µg/mL	> 500 µg/mL	0.5 µg/mL (≈ 1.5 µM)	2.5 µg/mL (≈ 7.52 µM)	> 500 µg/mL	500 µg/mL (≈ 1500 µM)
O=C(O)C1=C(Cc2ccccc2)CS[C@@H]2[C@H](NC(=O)C(F)(F)F)C(=O)N12	> 500 µg/mL	> 500 µg/mL	> 500 µg/mL	2.5 µg/mL (≈ 6.47 µM)	12.5 µg/mL (≈ 32.4 µM)	500 µg/mL (≈ 1290 µM)	> 500 µg/mL
N#CCC(=O)N[C@@H]1C(=O)N2C(C(=O)O)=C(Cc3ccccc3)CS[C@H]12	500 µg/mL (≈ 1400 µM)	> 500 µg/mL	500 µg/mL (≈ 1400 µM)	0.12 µg/mL (≈ 0.336 µM)	0.5 µg/mL (≈ 1.4 µM)	> 500 µg/mL	250 µg/mL (≈ 700 µM)
O=C(COc1ccccc1)N[C@@H]1C(=O)N2C(C(=O)O)=C(Cc3ccccc3)CS[C@H]12	> 500 µg/mL	> 500 µg/mL	> 500 µg/mL	0.02 µg/mL (≈ 0.0471 µM)	0.12 µg/mL (≈ 0.283 µM)	500 µg/mL (≈ 1180 µM)	> 500 µg/mL
CCSCC(=O)N[C@@H]1C(=O)N2C(C(=O)O)=C(Cc3ccccc3)CS[C@H]12	> 125 µg/mL	> 125 µg/mL	> 125 µg/mL	0.12 µg/mL (≈ 0.306 µM)	1.25 µg/mL (≈ 3.18 µM)	> 125 µg/mL	125 µg/mL (≈ 318 µM)
O=C(O)CSCC(=O)N[C@@H]1C(=O)N2C(C(=O)O)=C(Cc3ccccc3)CS[C@H]12	250 µg/mL (≈ 592 µM)	> 500 µg/mL	> 500 µg/mL	5 µg/mL (≈ 11.8 µM)	25 µg/mL (≈ 59.2 µM)	125 µg/mL (≈ 296 µM)	250 µg/mL (≈ 592 µM)
O=C(O)C1=C(Cc2ccccc2)CS[C@@H]2[C@H](NC(=O)[C@H](O)c3ccccc3)C(=O)N12	50 µg/mL (≈ 118 µM)	50 µg/mL (≈ 118 µM)	125 µg/mL (≈ 294 µM)	0.12 µg/mL (≈ 0.283 µM)	12.5 µg/mL (≈ 29.4 µM)	> 500 µg/mL	50 µg/mL (≈ 118 µM)
O=C(O)C1=C(Cc2ccccc2)CS[C@@H]2[C@H](NC(=O)C(C(=O)Oc3ccccc3)c3ccccc3)C(=O)N12 (some centres undefined)	> 100 µg/mL	> 100 µg/mL	> 100 µg/mL	2.5 µg/mL (≈ 4.73 µM)	25 µg/mL (≈ 47.3 µM)	50 µg/mL (≈ 94.6 µM)	> 100 µg/mL
O=C(Cc1ccncc1)N[C@@H]1C(=O)N2C(C(=O)O)=C(Cc3ccccc3)CS[C@H]12	50 µg/mL (≈ 122 µM)	100 µg/mL (≈ 244 µM)	50 µg/mL (≈ 122 µM)	0.05 µg/mL (≈ 0.122 µM)	5 µg/mL (≈ 12.2 µM)	100 µg/mL (≈ 244 µM)	50 µg/mL (≈ 122 µM)
O=C(CSc1ccncc1)N[C@@H]1C(=O)N2C(C(=O)O)=C(Cc3ccccc3)CS[C@H]12	250 µg/mL (≈ 566 µM)	> 500 µg/mL	250 µg/mL (≈ 566 µM)	0.05 µg/mL (≈ 0.113 µM)	2.5 µg/mL (≈ 5.66 µM)	250 µg/mL (≈ 566 µM)	250 µg/mL (≈ 566 µM)
O=C(Cn1ncnn1)N[C@@H]1C(=O)N2C(C(=O)O)=C(Cc3ccccc3)CS[C@H]12	125 µg/mL (≈ 312 µM)	500 µg/mL (≈ 1250 µM)	> 500 µg/mL	0.12 µg/mL (≈ 0.3 µM)	1.25 µg/mL (≈ 3.12 µM)	125 µg/mL (≈ 312 µM)	> 500 µg/mL
C[C@@H](N)C(=O)N[C@@H]1C(=O)N2C(C(=O)O)=C(Cc3ccccc3)CS[C@H]12	> 100 µg/mL	> 100 µg/mL	> 100 µg/mL	5 µg/mL (≈ 13.8 µM)	10 µg/mL (≈ 27.7 µM)	> 100 µg/mL	> 100 µg/mL
N[C@@H](C(=O)N[C@@H]1C(=O)N2C(C(=O)O)=C(Cc3ccccc3)CS[C@H]12)C1CC1	> 250 µg/mL	> 250 µg/mL	> 250 µg/mL	5 µg/mL (≈ 12.9 µM)	12.5 µg/mL (≈ 32.3 µM)	> 250 µg/mL	> 250 µg/mL
N[C@@H](C(=O)N[C@@H]1C(=O)N2C(C(=O)O)=C(Cc3ccccc3)CS[C@H]12)c1ccc(O)cc1	12.5 µg/mL (≈ 28.4 µM)	5 µg/mL (≈ 11.4 µM)	12.5 µg/mL (≈ 28.4 µM)	0.12 µg/mL (≈ 0.273 µM)	1.25 µg/mL (≈ 2.84 µM)	25 µg/mL (≈ 56.9 µM)	5 µg/mL (≈ 11.4 µM)
O=C(COc1ccccc1)N[C@@H]1C(=O)N2C(C(=O)O)=C(Cc3cccnc3)CS[C@H]12	500 µg/mL (≈ 1180 µM)	500 µg/mL (≈ 1180 µM)	500 µg/mL (≈ 1180 µM)	0.02 µg/mL (≈ 0.047 µM)	0.12 µg/mL (≈ 0.282 µM)	125 µg/mL (≈ 294 µM)	500 µg/mL (≈ 1180 µM)
CCSCC(=O)N[C@@H]1C(=O)N2C(C(=O)O)=C(Cc3cccnc3)CS[C@H]12	50 µg/mL (≈ 127 µM)	50 µg/mL (≈ 127 µM)	50 µg/mL (≈ 127 µM)	0.05 µg/mL (≈ 0.127 µM)	1.25 µg/mL (≈ 3.18 µM)	25 µg/mL (≈ 63.5 µM)	50 µg/mL (≈ 127 µM)
O=C(O)C1=C(Cc2cccnc2)CS[C@@H]2[C@H](NC(=O)[C@H](O)c3ccccc3)C(=O)N12	2.5 µg/mL (≈ 5.88 µM)	2.5 µg/mL (≈ 5.88 µM)	2.5 µg/mL (≈ 5.88 µM)	0.25 µg/mL (≈ 0.588 µM)	12.5 µg/mL (≈ 29.4 µM)	5 µg/mL (≈ 11.8 µM)	2.5 µg/mL (≈ 5.88 µM)
O=C(Cc1ccncc1)N[C@@H]1C(=O)N2C(C(=O)O)=C(Cc3cccnc3)CS[C@H]12	25 µg/mL (≈ 60.9 µM)	10 µg/mL (≈ 24.4 µM)	25 µg/mL (≈ 60.9 µM)	0.12 µg/mL (≈ 0.292 µM)	25 µg/mL (≈ 60.9 µM)	10 µg/mL (≈ 24.4 µM)	10 µg/mL (≈ 24.4 µM)
O=C(CSc1ccncc1)N[C@@H]1C(=O)N2C(C(=O)O)=C(Cc3cccnc3)CS[C@H]12	25 µg/mL (≈ 56.5 µM)	5 µg/mL (≈ 11.3 µM)	25 µg/mL (≈ 56.5 µM)	< 0.02 µg/mL	1 µg/mL (≈ 2.26 µM)	100 µg/mL (≈ 226 µM)	10 µg/mL (≈ 22.6 µM)
O=C(O)C1=C(Cc2cccnc2)CS[C@@H]2[C@H](NC(=O)C(C(=O)Oc3ccccc3)c3cccs3)C(=O)N12 (some centres undefined)	12.5 µg/mL (≈ 23.3 µM)	12.5 µg/mL (≈ 23.3 µM)	12.5 µg/mL (≈ 23.3 µM)	12.5 µg/mL (≈ 23.3 µM)	–	12.5 µg/mL (≈ 23.3 µM)	50 µg/mL (≈ 93.4 µM)
N[C@@H](C(=O)N[C@@H]1C(=O)N2C(C(=O)O)=C(Cc3cccnc3)CS[C@H]12)C1CC1	250 µg/mL (≈ 644 µM)	250 µg/mL (≈ 644 µM)	500 µg/mL (≈ 1290 µM)	5 µg/mL (≈ 12.9 µM)	12.5 µg/mL (≈ 32.2 µM)	500 µg/mL (≈ 1290 µM)	250 µg/mL (≈ 644 µM)
NC(C(=O)N[C@@H]1C(=O)N2C(C(=O)O)=C(Cc3cccnc3)CS[C@H]12)c1cccs1 (some centres undefined)	5 µg/mL (≈ 11.6 µM)	5 µg/mL (≈ 11.6 µM)	12.5 µg/mL (≈ 29 µM)	0.5 µg/mL (≈ 1.16 µM)	5 µg/mL (≈ 11.6 µM)	12.5 µg/mL (≈ 29 µM)	2.5 µg/mL (≈ 5.81 µM)
O=C(Cc1cccs1)N[C@@H]1C(=O)N2C(C(=O)O)=C(Cc3cccnc3)CS[C@H]12	25 µg/mL (≈ 60.2 µM)	25 µg/mL (≈ 60.2 µM)	25 µg/mL (≈ 60.2 µM)	0.05 µg/mL (≈ 0.12 µM)	10 µg/mL (≈ 24.1 µM)	25 µg/mL (≈ 60.2 µM)	5 µg/mL (≈ 12 µM)
NC(CC(=O)N[C@@H]1C(=O)N2C(C(=O)O)=C(Cc3cccnc3)CS[C@H]12)C1CC=CCC1 (mixture of isomers)	125 µg/mL	125 µg/mL	125 µg/mL	0.5 µg/mL	1.25 µg/mL	250 µg/mL	125 µg/mL
CC1=C(C(=O)O)N2C(=O)[C@@H](NC(=O)[C@H](N)c3ccccc3)[C@H]2SC1 [CEPHALEXIN ANHYDROUS]	5 µg/mL (≈ 14.4 µM)	5 µg/mL (≈ 14.4 µM)	12.5 µg/mL (≈ 36 µM)	1.25 µg/mL (≈ 3.6 µM)	5 µg/mL (≈ 14.4 µM)	12.5 µg/mL (≈ 36 µM)	5 µg/mL (≈ 14.4 µM)
O=C(Cc1cccs1)N[C@@H]1C(=O)N2C(C(=O)[O-])=C(C[n+]3ccccc3)CS[C@H]12 [CEPHALORIDINE]	1.25 µg/mL (≈ 3.01 µM)	2.5 µg/mL (≈ 6.02 µM)	5 µg/mL (≈ 12 µM)	0.02 µg/mL (≈ 0.0481 µM)	1.25 µg/mL (≈ 3.01 µM)	5 µg/mL (≈ 12 µM)	1.25 µg/mL (≈ 3.01 µM)
CC(=O)OCC1=C(C(=O)O)N2C(=O)[C@@H](NC(=O)Cc3cccs3)[C@H]2SC1 [CEPHALOTHIN]	5 µg/mL (≈ 12.6 µM)	5 µg/mL (≈ 12.6 µM)	5 µg/mL (≈ 12.6 µM)	0.12 µg/mL (≈ 0.303 µM)	0.5 µg/mL (≈ 1.26 µM)	5 µg/mL (≈ 12.6 µM)	12.5 µg/mL (≈ 31.5 µM)
